Assay results published in ChEMBL document CHEMBL3739387, “Discovery and SAR of Novel and Selective Inhibitors of Urokinase Plasminogen Activator (uPA) with an Imidazo[1,2-a]pyridine Scaffold” (J Med Chem, 2015).
The source made the active and inactive calls. The calls are words filed in the database; no cut-off is given here.

Tests used:
[1] = target: T1, Coagulation factor VII (Homo sapiens) (UniProt P08709); experiment: Inhibition of purified human factor 7a using MeSO2-Cha-Abu-Arg-pNA as substrate at 100 uM measured for 5 mins by spectrophotometric assay
T1 sequence (whole entry): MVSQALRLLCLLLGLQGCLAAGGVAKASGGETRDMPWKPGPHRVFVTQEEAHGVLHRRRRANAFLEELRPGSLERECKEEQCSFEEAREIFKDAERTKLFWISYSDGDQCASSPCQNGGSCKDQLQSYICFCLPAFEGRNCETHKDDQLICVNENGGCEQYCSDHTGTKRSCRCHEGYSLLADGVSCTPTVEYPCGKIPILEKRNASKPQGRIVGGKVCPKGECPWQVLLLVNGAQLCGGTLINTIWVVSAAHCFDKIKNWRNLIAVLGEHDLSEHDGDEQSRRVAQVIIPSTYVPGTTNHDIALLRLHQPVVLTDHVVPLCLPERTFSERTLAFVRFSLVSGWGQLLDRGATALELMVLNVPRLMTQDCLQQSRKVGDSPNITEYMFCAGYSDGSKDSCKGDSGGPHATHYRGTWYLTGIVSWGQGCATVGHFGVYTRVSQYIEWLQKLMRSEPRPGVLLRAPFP
Method in brief: (§1)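 Purified human plasma FVIIa with tissue factor (Innovin) present. MeSO2-Cha-Abu-Arg-pNA at 800 μM in assay. Buffer 50 mM HEPES pH 7.5, 100 mM NaCl, 5 mM CaCl2, 0.1% BSA.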

Coagulation factor X [2] = target: T2, Coagulation factor X (Homo sapiens, UniProt P00742); experiment: Inhibition of purified human factor 10a using Suc-Ile-Glu(gammaPip)-GlyArg-pNa-HCl as substrate measured for 5 mins by spectrophotometric assay
T2 sequence (P00742 41-179 limits assumed): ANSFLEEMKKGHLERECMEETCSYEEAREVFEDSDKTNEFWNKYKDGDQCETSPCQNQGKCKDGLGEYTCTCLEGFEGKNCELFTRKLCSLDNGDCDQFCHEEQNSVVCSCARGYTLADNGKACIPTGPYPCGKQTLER
T2 sequence (P00742 235-488 limits assumed): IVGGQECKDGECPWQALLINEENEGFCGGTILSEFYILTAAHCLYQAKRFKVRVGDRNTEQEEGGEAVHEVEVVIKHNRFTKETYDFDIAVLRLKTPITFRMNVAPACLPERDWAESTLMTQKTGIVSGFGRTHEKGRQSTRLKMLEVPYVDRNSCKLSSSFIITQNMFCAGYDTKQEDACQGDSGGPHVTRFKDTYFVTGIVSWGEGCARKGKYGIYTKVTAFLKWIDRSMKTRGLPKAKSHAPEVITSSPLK
Method in brief: (§2)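 Purified human factor Xa, substrate Suc-Ile-Glu(γPip)-Gly-Arg-pNA (CS-11(32)) at 411 μM in assay. HEPES pH 8.2. Read at 405 nm for 5 min at 37 °C, duplicate wells.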

[3] = target: T3, Urokinase-type plasminogen activator (Homo sapiens, UniProt P00749); experiment: Tight binding inhibition of human uPA using pyro-Glu-Gly-Arg-pNA as substrate assessed as para-nitroaniline release from substrate measured for 5 mins by spectrophotometry based enzyme kinetics assay
Plasma kallikrein [4] = target: T4, Plasma kallikrein (Homo sapiens, UniProt P03952); experiment: Inhibition of human plasma kallikrein using D-Pro-Phe-Arg-pNA-2HCl as substrate measured for 5 mins by spectrophotometric assay; type: cell-free
T4 sequence (P03952 20-390 limits assumed): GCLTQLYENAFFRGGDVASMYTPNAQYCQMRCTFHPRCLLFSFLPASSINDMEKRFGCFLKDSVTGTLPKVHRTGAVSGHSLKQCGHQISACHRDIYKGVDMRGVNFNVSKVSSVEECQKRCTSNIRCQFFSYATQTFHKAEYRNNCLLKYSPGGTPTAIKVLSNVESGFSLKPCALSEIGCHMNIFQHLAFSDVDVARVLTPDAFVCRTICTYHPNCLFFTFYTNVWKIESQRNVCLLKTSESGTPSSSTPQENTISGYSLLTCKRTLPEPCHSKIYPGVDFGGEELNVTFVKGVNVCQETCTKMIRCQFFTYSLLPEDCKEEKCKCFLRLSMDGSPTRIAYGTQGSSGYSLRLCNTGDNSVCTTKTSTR
T4 sequence (P03952 391-638 limits assumed): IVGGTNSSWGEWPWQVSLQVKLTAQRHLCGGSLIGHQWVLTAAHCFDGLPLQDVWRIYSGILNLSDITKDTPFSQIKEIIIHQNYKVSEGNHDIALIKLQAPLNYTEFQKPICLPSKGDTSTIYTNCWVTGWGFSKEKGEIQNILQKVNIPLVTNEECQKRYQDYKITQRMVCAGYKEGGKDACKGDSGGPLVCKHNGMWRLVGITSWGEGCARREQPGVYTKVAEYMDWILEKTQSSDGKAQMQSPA
Method in brief: (§3)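 Human plasma kallikrein, chromogenic substrate CS-31(02) (Km 269 μM) at 269 μM in assay. 50 mM HEPES at pH 7.4. Absorbance at 405 nm over 5 min at 37 °C, duplicates.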

[5] = target: T5, Tissue-type plasminogen activator (Homo sapiens, UniProt P00750); experiment: Inhibition of recombinant human tPA using H-D-Ile-Pro-L-Arg-pNA-2HCl as substrate at 100 uM measured for 5 mins by spectrophotometric assay
Target sequence in this assay (P00750 36-562 limits assumed): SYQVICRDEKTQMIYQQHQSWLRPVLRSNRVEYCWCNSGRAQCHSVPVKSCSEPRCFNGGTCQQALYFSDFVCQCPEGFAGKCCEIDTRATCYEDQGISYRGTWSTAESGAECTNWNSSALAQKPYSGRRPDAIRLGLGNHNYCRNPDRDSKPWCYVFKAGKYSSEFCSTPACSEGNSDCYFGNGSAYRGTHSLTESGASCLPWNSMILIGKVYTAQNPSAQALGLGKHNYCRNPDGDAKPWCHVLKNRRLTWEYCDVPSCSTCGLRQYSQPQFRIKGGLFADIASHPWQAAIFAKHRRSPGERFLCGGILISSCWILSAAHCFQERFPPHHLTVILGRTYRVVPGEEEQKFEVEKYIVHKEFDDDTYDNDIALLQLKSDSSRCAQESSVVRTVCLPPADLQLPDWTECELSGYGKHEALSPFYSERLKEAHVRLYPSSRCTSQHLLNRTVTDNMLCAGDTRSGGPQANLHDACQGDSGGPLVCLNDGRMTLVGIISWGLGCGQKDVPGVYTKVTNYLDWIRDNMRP

Coagulation factor X [6] = target: T2, Coagulation factor X; experiment: Inhibition of purified human factor 10a using Suc-Ile-Glu(yPip)-GlyArg-pNa-HCl as substrate at 100 uM measured for 5 mins by spectrophotometric assay; method in brief: as §2
Homo sapiens [7] = species: Homo sapiens; experiment: Selectivity index, ratio of IC50 for recombinant human tPA to IC50 for human uPA
[8] = target: T3, Urokinase-type plasminogen activator; experiment: Reversible inhibition of human uPA using pyro-Glu-Gly-Arg-pNA as substrate assessed as para-nitroaniline release from substrate measured for 5 mins by spectrophotometry based enzyme kinetics assay
[9] = Selectivity index, ratio of IC50 for bovine pancreatic trypsin to IC50 for human uPA
Homo sapiens [10] = species: Homo sapiens; experiment: Selectivity index, ratio of IC50 for purified human factor 10a to IC50 for human uPA
Homo sapiens [11] = species: Homo sapiens; experiment: Selectivity index, ratio of IC50 for human plasma kallikrein to IC50 for human uPA
[12] = target: T3, Urokinase-type plasminogen activator; experiment: Slow dissociating inhibition of human uPA using pyro-Glu-Gly-Arg-pNA as substrate assessed as para-nitroaniline release from substrate measured for 5 mins by spectrophotometry based enzyme kinetics assay
[13] = target: T3, Urokinase-type plasminogen activator; experiment: Inhibition of human uPA using pyro-Glu-Gly-Arg-pNA as substrate assessed as para-nitroaniline release from substrate measured for 5 mins by spectrophotometric assay
Homo sapiens [14] = species: Homo sapiens; experiment: Selectivity index, ratio of IC50 for human plasma thrombin to IC50 for human uPA
Homo sapiens [15] = species: Homo sapiens; experiment: Selectivity index, ratio of IC50 for human plasma plasmin to IC50 for human uPA
[16] = target: T5, Tissue-type plasminogen activator; experiment: Inhibition of recombinant human tPA using H-D-Ile-Pro-L-Arg-pNA-2HCl as substrate measured for 5 mins by spectrophotometric assay
Target sequence in this assay (P00750 whole entry): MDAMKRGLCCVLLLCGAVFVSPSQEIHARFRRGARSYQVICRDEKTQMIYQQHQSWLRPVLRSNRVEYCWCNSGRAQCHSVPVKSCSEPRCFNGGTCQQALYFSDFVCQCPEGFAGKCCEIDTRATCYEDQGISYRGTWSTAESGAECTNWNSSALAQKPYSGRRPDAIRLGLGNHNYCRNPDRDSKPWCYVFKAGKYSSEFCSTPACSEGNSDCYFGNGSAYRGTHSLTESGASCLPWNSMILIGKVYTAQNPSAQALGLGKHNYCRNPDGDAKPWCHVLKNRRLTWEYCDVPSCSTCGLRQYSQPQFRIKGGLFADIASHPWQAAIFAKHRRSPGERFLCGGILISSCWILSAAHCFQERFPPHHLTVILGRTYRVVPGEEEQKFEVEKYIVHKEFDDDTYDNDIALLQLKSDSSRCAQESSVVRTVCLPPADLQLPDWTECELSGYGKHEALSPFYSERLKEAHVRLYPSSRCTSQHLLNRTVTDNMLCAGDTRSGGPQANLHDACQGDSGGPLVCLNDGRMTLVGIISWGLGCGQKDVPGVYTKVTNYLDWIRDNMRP

Prothrombin [17] = target: T6, Prothrombin (Homo sapiens, UniProt P00734); experiment: Inhibition of human plasma thrombin using pyroGlu-Pro-Arg-pNA-HCl as substrate measured for 5 mins by spectrophotometric assay; type: cell-free
Method in brief: (§4)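 Thrombin from human plasma with pyroGlu-Pro-Arg-pNA (CS-21(66), Km 400 μM) at 415 μM in assay. 50 mM HEPES pH 8.2. pNA release at 405 nm over 5 min at 37 °C, in duplicate.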

Plasminogen [18] = target: T7, Plasminogen (Homo sapiens, UniProt P00747); experiment: Inhibition of human plasma plasmin using pyroGlu-Pro-Arg-pNA-HCl as substrate measured for 5 mins by spectrophotometric assay; type: cell-free
T7 sequence (P00747 97-580 limits assumed): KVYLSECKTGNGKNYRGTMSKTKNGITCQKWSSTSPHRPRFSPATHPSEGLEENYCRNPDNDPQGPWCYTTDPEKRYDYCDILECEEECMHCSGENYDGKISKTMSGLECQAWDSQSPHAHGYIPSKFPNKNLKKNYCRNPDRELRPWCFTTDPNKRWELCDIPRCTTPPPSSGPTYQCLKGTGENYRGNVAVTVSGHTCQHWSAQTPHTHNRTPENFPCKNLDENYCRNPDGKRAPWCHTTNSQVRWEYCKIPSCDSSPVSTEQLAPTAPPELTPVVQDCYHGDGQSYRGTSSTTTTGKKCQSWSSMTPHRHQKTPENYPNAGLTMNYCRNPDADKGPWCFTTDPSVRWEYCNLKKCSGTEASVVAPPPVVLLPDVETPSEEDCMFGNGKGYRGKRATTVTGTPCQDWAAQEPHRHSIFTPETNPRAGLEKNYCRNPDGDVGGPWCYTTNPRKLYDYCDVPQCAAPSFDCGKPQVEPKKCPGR
T7 sequence (P00747 581-810 limits assumed): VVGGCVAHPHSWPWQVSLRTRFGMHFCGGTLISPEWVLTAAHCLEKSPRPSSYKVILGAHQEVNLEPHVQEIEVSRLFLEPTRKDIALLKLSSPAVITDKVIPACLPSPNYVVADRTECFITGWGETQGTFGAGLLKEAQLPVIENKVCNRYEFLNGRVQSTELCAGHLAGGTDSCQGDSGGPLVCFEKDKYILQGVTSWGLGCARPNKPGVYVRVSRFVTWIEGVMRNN
Method in brief: (§5)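 Plasmin purified from human plasma. Substrate pyroGlu-Pro-Arg-pNA (CS-21(66), Km 400 μM) at 400 μM in assay. HEPES pH 7.0, 37 °C, absorbance at 405 nm followed for 5 min, duplicates.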

Plasma kallikrein [19] = target: T4, Plasma kallikrein; experiment: Inhibition of human plasma kallikrein using D-Pro-Phe-Arg-pNA-2HCl as substrate at 100 uM measured for 5 mins by spectrophotometric assay; type: cell-free; method in brief: as §3
Prothrombin [20] = target: T6, Prothrombin; experiment: Inhibition of human plasma thrombin using pyroGlu-Pro-Arg-pNA-HCl as substrate at 100 uM measured for 5 mins by spectrophotometric assay; type: cell-free; method in brief: as §4
Bos taurus = species: Bos taurus; experiment: Inhibition of bovine pancreatic trypsin using Na-benzoyl-D,L-Arg-pNA-HCl as substrate at 100 uM measured for 5 mins by spectrophotometric assay
Coagulation factor VII = target: T8, Coagulation factor VII (Homo sapiens, UniProt P08709); experiment: Inhibition of purified human factor 7a using MeSO2-Cha-Abu-Arg-pNA as substrate measured for 5 mins by spectrophotometric assay; method in brief: as §1
T8 sequence (P08709 whole entry): T1 sequence (whole entry)

[21] = Inhibition of bovine pancreatic trypsin using Nalpha-benzoyl-D,L-Arg-pNA-HCl as substrate measured for 5 mins by spectrophotometric assay; set-up: species or system Bos taurus
Plasminogen [22] = target: T7, Plasminogen; experiment: Inhibition of human plasma plasmin using pyroGlu-Pro-Arg-pNA-HCl as substrate at 100 uM measured for 5 mins by spectrophotometric assay; type: cell-free; method in brief: as §5
Homo sapiens [23] = species: Homo sapiens; experiment: Selectivity index, ratio of IC50 for purified human factor 7a to IC50 for human uPA

inhibition [1]: 1.4%
IC50 (Coagulation factor X [2]): > 100 µM
inhibition [3]: Active
IC50 (Plasma kallikrein [4]): > 100 µM
inhibition [5]: 8%
inhibition (Coagulation factor X [6]): 41.8%
Ratio IC50 (Homo sapiens [7]): > 1000
inhibition [8]: Active
Ratio IC50 [9]: > 1000
Ratio IC50 (Homo sapiens [10]): > 1000
Ratio IC50 (Homo sapiens [11]): > 1000
inhibition [12]: Active
IC50 [13]: 0.097 µM
Ratio IC50 (Homo sapiens [14]): > 1000
Ratio IC50 (Homo sapiens [15]): > 1000
IC50 [16]: > 100 µM
IC50 (Prothrombin [17]): > 100 µM
IC50 (Plasminogen [18]): > 100 µM
inhibition (Plasma kallikrein [19]): 2.8%
inhibition (Prothrombin [20]): 19.2%
inhibition (Bos taurus): 42.7%
IC50 (Coagulation factor VII): > 100 µM
IC50 [21]: > 100 µM
inhibition (Plasminogen [22]): 13.6%
Ratio IC50 (Homo sapiens [23]): > 1000
SMILES: CCCCNC(=O)c1ccn2c(NCc3ccc(NC(=N)N)cc3)cnc2c1
